We go through 6 compounds from ChEMBL document CHEMBL2034865, “Cytotoxic alkaloids from Fusarium incarnatum associated with the mangrove tree Aegiceras corniculatum” (2012).

Where only a bound is given, the exact number is not on record here.

What all share (type): functional
In one assay the test system is K562. As to the kind of experiment: Antiproliferative activity against human K562 cells. In a few lines:
(§1)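 HUVEC and K562 (DSM ACC 10) cells were exposed to compounds and growth was scored against untreated controls. The readout is GI50, the concentration that cuts growth of treated cells to half that of untreated cells.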

For the next assay, the system named is HUVEC. Put plainly: Antiproliferative activity against HUVEC cells. Conditions: Homo sapiens. In outline:
as §1

A further assay has as its system HeLa. Put plainly: Cytotoxicity against human HeLa cells. In outline:
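HeLa cervix carcinoma cells (DSM ACC 57) were treated with compounds. The readout is CC50, the concentration that kills 50% of treated cells.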

Consider `O=C(CO)c1cccn1CCc1ccc(O)cc1` [FUSARINE], for which the GI50 with K562 and with HUVEC was > 200 µM throughout. Moreover, in the assay with HeLa, the half-maximal cytotoxic concentration (CC50) (commonly the concentration at which the toxic effect on the cells reaches its halfway point) was > 200 µM.

For `CC1=CC(=O)/C(=C(\C)NCCc2ccc(O)cc2)C(=O)O1` [FUSAMINE], the figures for the GI50 in the assay on K562 and with HUVEC were 37.6 µM and 37.3 µM, respectively. This compound also registered a CC50 in the assay with HeLa of 23.3 µM.

For the compound `CC(=O)N1CCc2c([nH]c3ccccc23)C1`, the GI50 (usually the concentration that inhibits growth by half) with K562 came to 33.3 µM; with HUVEC, 41.1 µM. The compound also displayed a CC50 in the assay on HeLa of 23.8 µM.

As to `Cc1ccc(NC(=O)c2ccc(CN3CCN(C)CC3)cc2)cc1Nc1nccc(-c2cccnc2)n1` [IMATINIB], the GI50 amounted to 0.17 µM with K562 and 18.5 µM in the assay with HUVEC. Besides, in the assay on HeLa, the CC50 amounted to 65.8 µM.

As for `CC1=CC(=O)/C(=C(\C)N)C(=O)O1`, the 50% growth inhibitory concentration (GI50) is 9 µM in the assay on K562 and 68.2 µM in the assay with HUVEC. In the assay on HeLa, the CC50 came out at 104 µM.

In the case of `C/C=C(\C)C(=O)NCC(C)C`, the concentration for 50% growth inhibition (GI50) in the assay on K562 and with HUVEC was > 300 µM each time. Besides, the CC50 in the assay with HeLa was > 300 µM.
